ChEMBL document CHEMBL1123269, “Synthesis and antitumor activity of certain 3-beta-D-ribofuranosyl-1,2,4-triazolo[3,4-f]-1,2,4-triazines related to formycin prepared via ring closure of a 1,2,4-triazine precursor” (1986)

Assays:
Type in all cases: functional
CCRF-CEM [1] = test: Concentration that produced 50% inhibition of CCRF-CEM leukemia tumor cell growth was determined; conditions: Homo sapiens, read-out: ID50 (the source's name)
How it was run: (§1)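 Assay in CCRF-CEM human T-lymphoblastic leukemia cells (mycoplasma-free; suspension in RPMI-1640, 10% fetal bovine serum, 20 mM Hepes). Seeded at 5 × 10⁴ cells/mL with compound at 0.1–100 μM final in 0.5-log steps, triplicate, for 92 h at 37 °C in humidified 5% CO₂. Electronic cell count gave growth as % of control (Me₂SO-matched where relevant). ID₅₀ was taken from the plot.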

L1210 [2] = test: Concentration that produced 50% inhibition of L1210 leukemia tumor cell growth was determined; conditions: Mus musculus, read-out: ID50 (the source's name)
How it was run: (§2)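 L1210 murine lymphocytic leukemia cells, mycoplasma-free, grown in suspension in RPMI-1640 with 10% fetal bovine serum and 20 mM Hepes. Inoculum 5 × 10⁴ cells/mL with compound at 0.1–100 μM final (0.5-log steps), in triplicate. Incubated 48 h at 37 °C, humidified 5% CO₂. Growth was measured by Coulter count as % of untreated control, or of a matched Me₂SO control. ID₅₀ was read from the %-control vs concentration plot.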

[3] = Concentration that produced 50% inhibition of WIL2 leukemia tumor cell growth was determined; conditions: Homo sapiens, read-out: ID50 (the source's name)
How it was run: (§3)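 WIL2 human B-lymphoblastic leukemia cells were kept mycoplasma-free in suspension culture in RPMI-1640 with 10% fetal bovine serum and 20 mM Hepes. Triplicate wells held 5 × 10⁴ cells/mL and compound at 0.1–100 μM final (0.5-log dilutions), for 72 h at 37 °C in 5% CO₂. Coulter cell counts gave growth as % of untreated or Me₂SO-matched controls. ID₅₀ came from the concentration plot.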

CCRF-CEM [4] = test: Concentration that produced 50% inhibition of CCRF-CEM leukemia tumor cell growth was determined at 100 uM; conditions: Homo sapiens; how it was run: as §1
L1210 [5] = test: Concentration that produced 50% inhibition of L1210 leukemia tumor cell growth was determined at 100 uM; conditions: Mus musculus; how it was run: as §2
[6] = Concentration that produced 50% inhibition of WIL2 leukemia tumor cell growth was determined at 100 uM; conditions: Homo sapiens; how it was run: as §3

Structure (SMILES): O=C1N=CN=C2C([C@@H]3O[C@H](CO)[C@@H](O)[C@H]3O)=NNC12 (stereo partly drawn)
- IC50 (CCRF-CEM [1]): 8.4 µM
- IC50 (L1210 [2]): 31.6 µM
- IC50 [3]: 7.5 µM

Structure (SMILES): Nc1nn2c([C@@H]3O[C@H](CO)[C@@H](O)[C@H]3O)nnc2c(=S)[nH]1
- IC50 (CCRF-CEM [1]): 67 µM

Structure (SMILES): O=c1[nH]cnn2c([C@@H]3O[C@H](CO)[C@@H](O)[C@H]3O)nnc12
- IC50 (L1210 [2]): 7 µM
- IC50 [3]: 15 µM

Structure (SMILES): Nc1ncnn2c([C@@H]3O[C@H](CO)[C@@H](O)[C@H]3O)nnc12
- IC50 (CCRF-CEM [1]): 5 µM
- IC50 (L1210 [2]): 6.3 µM
- IC50 [3]: 7.3 µM

Structure (SMILES): Nc1nc(N)c2nnc([C@@H]3O[C@H](CO)[C@@H](O)[C@H]3O)n2n1
- IC50 (CCRF-CEM [1]): 44.7 µM
- IC50 (L1210 [2]): 16.3 µM
- IC50 [3]: 45.8 µM

Structure (SMILES): Nc1nn2c([C@@H]3O[C@H](CO)[C@@H](O)[C@H]3O)nnc2c(=O)[nH]1
- inhibition at 100 µM (CCRF-CEM [4]): 30%
- inhibition at 100 µM (L1210 [5]): 47%
- inhibition at 100 µM [6]: 35%

Structure (SMILES): Nc1ncnc2c([C@@H]3O[C@H](CO)[C@@H](O)[C@H]3O)[nH]nc12 [FORMYCIN]
- IC50 (CCRF-CEM [1]): 6.1 µM
- IC50 (L1210 [2]): 27.6 µM
- IC50 [3]: 6.2 µM
